In the library only some 3.5% were active in any assay of this set; here they are far more common.
RGS4 block: human RGS4 inhibition; P49798; HEK293 M3R/RGS4 inducible, Fluo-4 calcium flux; active compounds read high; triggered by carbachol at its EC20; B-score at 10 µM; hit rate 0.45% among 310,000;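 active = B-score, a plate-corrected calcium signal, over three deviations above library mean, with baseline fluorescence within five deviations of library mean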;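 note: RGS4 expression induced by doxycycline in cells with stable M3 receptor; B-score is computed from the integrated fluorescence ratio over baseline after carbachol; higher B-score means a larger calcium signal and so more RGS4 inhibition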
Target sequence (P49798 whole entry, looked up): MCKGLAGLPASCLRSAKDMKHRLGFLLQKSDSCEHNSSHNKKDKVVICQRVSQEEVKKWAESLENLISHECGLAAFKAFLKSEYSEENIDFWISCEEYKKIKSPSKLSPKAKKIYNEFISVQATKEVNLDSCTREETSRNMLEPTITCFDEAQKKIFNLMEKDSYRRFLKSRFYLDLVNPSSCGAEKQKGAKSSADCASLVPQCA
MrgX1 PAM: human MrgX1 positive allosteric modulation, primary screen. Q96LB2. MrgX1-HEK293, Fluo-4 calcium flux, FDSS; active compounds read high. B-score at 10 µM. hit rate 0.63% among 310,000. AID 588675;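 active = plate-corrected calcium response at least 3 library SD above typical, normal starting fluorescence, not activating the receptor alone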;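 note: compound read alongside a low EC10 to EC30 dose of BAM8-22 agonist; peak minus trough fluorescence over baseline measured at the second addition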
Target sequence (Q96LB2 whole entry, looked up): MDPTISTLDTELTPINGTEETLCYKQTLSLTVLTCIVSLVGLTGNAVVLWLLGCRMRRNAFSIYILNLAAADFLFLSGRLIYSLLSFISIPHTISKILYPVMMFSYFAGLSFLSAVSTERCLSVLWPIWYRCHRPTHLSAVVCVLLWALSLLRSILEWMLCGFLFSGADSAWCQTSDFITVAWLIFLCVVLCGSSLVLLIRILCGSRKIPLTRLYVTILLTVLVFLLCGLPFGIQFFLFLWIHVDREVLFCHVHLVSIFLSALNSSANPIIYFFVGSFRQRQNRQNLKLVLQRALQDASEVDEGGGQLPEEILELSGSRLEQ
MrgX1 antag: human MrgX1 receptor antagonism, primary screen | Q96LB2 | MRGX1-HEK293 calcium flux, Fluo-4, BAM8-22 antagonism; active compounds read low | hit rate 1.3% among 310,000 | AID 588676 | B-score at 10 µM;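 active = calcium-response B-score plate-corrected more than 3 library SD below zero, starting fluorescence within 5 deviations, no agonist response on first addition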;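 note: peak minus trough fluorescence over baseline after final BAM8-22 challenge near maximal dose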
RGS4 pot: RGS4 potentiation or activation. HEK293 M3R/inducible RGS4, carbachol calcium flux Fluo4; active compounds read low. B-score at 10 µM. hit rate 0.92% among 310,000. AID 463111;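 active = B-score of the integrated calcium signal more than 4 SD below the library mean, with starting fluorescence not abnormally high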;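 note: negative B-score means reduced calcium response which marks RGS4 activation or potentiation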
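Test system: HEK293 cells with stable M3R and inducible RGS4; also added: carbachol at ECmax as muscarinic agonist stimulus; schedule: dye loading 30 min 37 °C, buffer rest 30 min RT; technique: kinetic calcium fluorescence imaging with Fluo4-AM dye, 2 µM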
MrgX1 ag: human MrgX1 receptor agonism, primary screen | AID 588627 | B-score at 10 µM | Q96LB2 | MrgX1-HEK293 cells, Fluo-4 calcium fluorescence, agonist mode; active compounds read high | hit rate 0.44% among 310,000;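 active = calcium response B-score plate-corrected fluorescence ratio at least 3 library SD, with starting fluorescence B-score inside 5 SD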
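Assay system: MrgX1-expressing HEK293 cells / Amount: fifteen thousand cells per well / Doses: test compound in the initial addition of three / Timing: cells plated overnight, dye loaded 0.5 h 37 °C, 0.5 h room temperature / Technique: kinetic calcium dye fluorescence, Fluo-4 NW / Control set: positive and negative controls per plate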
RGS4 inh valid: RGS4 inhibitor validation | AID 492999 | HEK293 M3R/RGS4, carbachol calcium Fluo-4 fluorescence; carbachol added at its EC20; 0 = buffer wells, 100 = carbachol control | shares compounds with RGS4 block | hit rate 65% among 1,700 | calcium response, % at 10 µM;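 active = duplicate-averaged calcium response above the buffer-only control mean plus 5 SD of those controls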;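 note: integrated fluorescence ratio F max minus min over baseline F0; higher response in RGS4-induced cells means RGS4 inhibition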
RGS4 uninduced: counter-screen for RGS4 inhibitors: effect in non-induced cells; shares compounds with RGS4 block; HEK293 M3R non-induced, carbachol calcium Fluo-4; submaximal (EC20) carbachol stimulus; buffer wells 0%, carbachol control wells 100%; activity (percent), % at 10 µM; hit rate 20% among 1,900; call rule not given here;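 note: RGS4 induction absent so cells express M3R without RGS4; higher means more calcium signal and flags a non-specific hit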
M3R basal Ca ctr: signal in non-induced cells without carbachol, RGS4 inhibitor counter-screen. shares compounds with RGS4 block. HEK293 M3R/RGS4 non-induced, Fluo-4 calcium, no carbachol; normalised: buffer wells 0%, carbachol wells 100%. calcium response (agonist-mode artifact), % at 10 µM. hit rate 22% among 1,900;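 active = duplicate-averaged calcium rise in uninduced cells above buffer wells' mean plus 5 SD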
* marks the source's active call; other numbers are inactive results; i = inactive; / = no result shown.

SMILES | RGS4 block | MrgX1 PAM | MrgX1 antag | RGS4 pot | MrgX1 ag | RGS4 inh valid | RGS4 uninduced | M3R basal Ca ctr
CCc1nnc(NS(=O)(=O)c2ccc(N=Cc3c(O)n(-c4ccc(Cl)cc4)c(=O)[nH]c3=O)cc2)s1 | i | i | i | i | i | / | / | /
COc1cccc(N2C(=O)/C(=C/c3ccc(C)o3)C(=O)NC2=S)c1 | 10* | i | i | i | i | 93%* | 33%* | 20%*
O=C(Nc1cccc(Cl)c1)OC1CN2CCC1CC2 (stereo not given) | i | i | i | i | i | / | / | /
COc1ccc(Cn2c(O)c(/C=N/NC(=O)c3ccncc3)c(=O)[nH]c2=O)cc1 | i | i | i | i | i | / | / | /
COc1cc(/C=C(/C)[N+](=O)[O-])ccc1OCc1ccccc1Cl | 31* | i | i | i | i | 10%* | i | 38%*
Fc1ccccc1CNCCc1ccc2c(c1)OCO2 | i | i | i | i | i | / | / | /
O=C(C1CCCN(c2nnc(-n3cccc3)s2)C1)N1CCC2(CC1)OCCO2 (stereo not given) | i | i | i | i | i | / | / | /
Cc1ccc(/C=C2\C(=O)NC(=S)N(c3ccc(F)cc3)C2=O)s1 | 15* | i | i | i | i | 29%* | i | i
O=C1NC(=O)N(CCc2ccc(F)cc2)C(=O)/C1=C/c1cccs1 | i | i | i | i | i | / | i | i
CCCC(CCC)C(=O)OC[N+](C)(C)CCOC(=O)C(O)(c1ccccc1)C1CCCC1 (stereo not given) | i | i | i | i | i | / | / | /
Nc1c(C(=O)NCc2ccco2)c2nc3ccccc3nc2n1Cc1ccccc1 | i | i | i | i | i | / | / | /
COc1cc(O)cc2c1C(=O)OC(C)CCCC(=O)CCC/C=C\2 (stereo not given) | i | i | i | i | i | / | i | i
COc1ccc(-n2c(-c3ccc(C)cc3)nc3ccccc3c2=O)cc1 | i | i | i | i | i | / | / | /
COc1cc(/C=C/c2nc3ccccc3c(=O)n2-c2cccc(O)c2)ccc1O | i | i | i | i | i | / | / | /
COc1ccc(OC)c(NC(=O)N2C[C@H]3C[C@@H](C2)c2cccc(=O)n2C3)c1 | i | i | i | i | i | / | / | /
CC1(C)C2([N+](=O)[O-])CN3CC1([N+](=O)[O-])CN(C2)C3c1ccccn1 (stereo not given) | i | i | i | i | i | / | / | /
O=C(N/N=C/c1c(O)n(CCc2ccccc2)c(=O)[nH]c1=O)c1ccccc1O | i | i | i | i | i | i | i | 9.0%*
COc1ccc(Cn2c(O)c(/C=N/NC(=O)c3ccccc3)c(=O)[nH]c2=O)cc1 | i | i | i | i | i | / | i | 9.5%*
O=c1[nH]c(=O)n(-c2ccccc2)c(O)c1/C=C1/C(c2ccccc2)=Nc2ccccc21 | 9.1* | i | i | i | 42* | 30%* | i | 16%*
COc1ccc(CN2C(=O)NC(=O)/C(=C\c3ccco3)C2=O)cc1 | i | i | i | i | i | / | / | /
CC1CCC(NCCc2ccc3c(c2)OCO3)CC1 (stereo not given) | i | i | i | -7* | i | / | / | /
N#CC1=C(N)Oc2cc(O)ccc2C1c1ccc2c(c1)OCO2 (stereo not given) | i | i | i | i | i | / | / | /
C/C1=C\[C@@H](C)C/C=C/[C@H]2[C@@H]3O[C@]3(C)[C@@H](C)[C@H]3[C@H](Cc4c[nH]c5ccccc45)NC(=O)[C@]32C(=O)/C=C/C(=O)[C@@H]1O | 11* | 11* | i | i | i | 46%* | i | 18%*
Cc1ccc(/C=C2/C(=O)NC(=O)N(CCc3ccc(F)cc3)C2=O)o1 | i | i | i | i | i | i | i | i
O=c1[nH]c(=S)n(C2CC2)c(O)c1C=Nc1cccc(C(F)(F)F)c1 | i | i | i | i | i | / | / | /
SMILES | RGS4 block | MrgX1 PAM | MrgX1 antag | RGS4 pot | MrgX1 ag | RGS4 inh valid | RGS4 uninduced | M3R basal Ca ctr
NC(Cc1ccccc1)Cc1ccccc1 | i | i | i | i | i | / | / | /
CC[N+]12CCC(CC1)C(C(O)(c1ccccc1)c1ccccc1)C2 (stereo not given) | i | i | i | -8* | i | / | / | /
Cc1[nH]c2ccc(OC(F)(F)F)cc2c1CCNCc1cccc([N+](=O)[O-])c1 | i | i | i | i | i | / | / | /
CC(=O)N(C)CC#CCN1CCCC(CO)C1 (stereo not given) | i | i | i | i | i | / | / | /
CSc1nc(N)c(N=Nc2ccc([As](=O)(O)O)cc2)c(=O)[nH]1 | i | i | i | i | i | / | / | /
CCC(=NCCCn1ccnc1)c1c(O)n(-c2ccc(OC)cc2)c(=O)[nH]c1=O | i | i | i | i | i | / | / | /
Cc1ccc(/C=C2\C(=O)NC(=S)N(c3ccc(F)cc3)C2=O)o1 | i | i | i | i | i | / | i | 12%*
O=C1CC(c2cccnc2)=NN1c1ccc(Cl)cc1Cl | i | i | i | i | i | / | / | /
CCOc1cccc(N2C(=O)/C(=C/c3ccco3)C(=O)NC2=S)c1 | i | i | i | i | i | / | / | /
Clc1ccccc1CN1CCN(c2ccccc2)CC1 | i | i | i | i | i | / | / | /
CC(C)COC(=O)c1ccccc1C(=O)OCC(C)C | i | i | i | i | i | / | / | /
COc1ccc(C(=O)c2nc3ccccc3n2C(C)C)cc1OC | i | i | i | i | i | / | / | /
Cc1cccc(CN2CCCC(C(=O)c3ccc4c(c3)OCO4)C2)n1 (stereo not given) | i | i | i | i | i | / | / | /
N#Cc1c(N2CCNCC2)nc(-c2ccco2)c2c1CCCC2 | 5.5* | i | i | i | i | i | i | i
